Consider four compounds from paper PMC4931879 (The Journal of Pharmacology and Experimental Therapeutics, 2016).

The structures appear in SMILES notation. pIC50: −log10 of the molar value.

The test system of data set [1] is Aβx-42 in H4-APPsw cell cultures. Briefly: Automated multiplex HTRF assay, Aβx-42 in H4-APPsw cell cultures. In kind it is cell-based. In a few lines:
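H4-APPsw cultures treated overnight, 1 pM to 50 μM. Aβx-42 and Aβ1-x were read together in an automated HTRF multiplex; the Aβx-42 detection pairing includes monoclonal 4G8. Concentrations came from synthetic-peptide calibration curves (quadratic fit). Seven independent assays; IC50 for Aβx-42 and maximum percent inhibition for Aβ1-x, given with standard deviations.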
In general terms: Time-resolved FRET reads energy transfer from a long-lived donor to a nearby acceptor.

Data set [2] deals with Aβ1-42, Aβ1-40, Aβ1-38 and Aβ1-37 in H4-APPsw cell cultures. In kind it is cell-based. The note with it: overnight. In a few lines:
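H4-APPsw cultures incubated overnight with test compound at 0.46 to 333 nM, with 0.1% DMSO vehicle and a γ-secretase inhibitor reference at 1 μM. Aβ1-42, Aβ1-40, Aβ1-38 and Aβ1-37 were measured by Meso Scale 4-plex immunoassay. Concentrations came from on-plate synthetic-peptide calibration curves (quadratic fit), in pM corrected for dilution. Two replicate wells, standard error shown.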

The test system of data set [3] is Aβ1-x in H4-APPsw cell cultures. Briefly: Automated multiplex HTRF assay, Aβ1-x in H4-APPsw cell cultures. Conditions: read-out: Aβ1-x maximum inhibition, H4-APPsw cell cultures, overnight, at 50 μM; ± standard deviation. Type of data set: cell-based.
Data set [4] concerns Aβ1-42 in H4-APPsw cell cultures. Put plainly: Aβ1-42 immunoassay. In kind it is cell-based. Conditions: read-out: Aβ1-42 IC50. The procedure, abridged: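 Overnight exposure of H4-APPsw cultures, 10 pM to 10 μM. Aβ1-42 and Aβ1-40 were measured in parallel from the same cultures by automated HTRF immunoassays. Concentrations came from synthetic-peptide calibration curves (quadratic fit). Three independent assays; IC50 given with standard deviation.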

Data set [5] concerns Aβ peptides in H4-APPsw cell cultures. Type of data set: cell-based. The note with it: overnight, 100 nM. In a few lines: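 H4-APPsw cultures incubated overnight with 0.1% DMSO or test compound at 100 nM. Aβ peptides were immunoprecipitated and analysed by MALDI mass spectrometry. Peaks were assigned by expected mass, referenced to an equimolar mix of synthetic peptides including [14N]Aβ1-40.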

The subject of data set [6] is Notch1. Put plainly: Cell-based transcriptional reporter assay, Notch1. Conditions: read-out: Notch1 IC50. (In general: Reporter assays use an easily measured gene product as a stand-in for the process of interest.)
In data set [7] the test system is Notch3. Put plainly: Cell-based transcriptional reporter assay, Notch3. Conditions: read-out: Notch3 IC50.
Data set [8] deals with brain Aβ peptides. Put plainly: Brain Aβ peptides in rats after single intravenous doses. In kind it is in vivo, Sprague-Dawley rats. The note with it: rat. The procedure, abridged:
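Female Sprague-Dawley rats, 10–12 weeks old, fasted from 16 h before to 4 h after dosing. Given IV 1, 5 or 10 mg/kg or vehicle (PEG400/ethanol/Solutol HS 15, 93:5:2 w/w/w; 1.5 ml/kg) in randomized order. n = 4 per time point, killed by CO2 at 10 min, 30 min, and 1, 3, 7, 12 and 24 h. Brain without cerebellum frozen in liquid nitrogen. Aβ1-42/40/38/37 measured by singleplex ELISAs; Aβ1-x by 4G8/252Q6-HRP ELISA; compared with vehicle.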

Data set [9] in a line: Plasma exposure in rats after single intravenous doses. In kind it is in vivo, Sprague-Dawley rats. Conditions: rat, intravenous 1, 5, 10 mg/kg. In a few lines: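 Same IV rat study: fasted females, 1, 5 or 10 mg/kg in PEG400/ethanol/Solutol, n = 4 per time point from 10 min to 24 h. Blood taken by cardiac puncture into EDTA for plasma. Plasma deproteinized and extracted with acetonitrile, then analysed by UPLC-MS/MS (C18 column at 60°C); quantitation range 10–5000 nM.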

Data set [10] is described as follows: Distribution into rat brain after oral administration. In kind it is in vivo, rats. The note with it: 10 mg/kg oral. The procedure, abridged: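 Rats dosed orally at 10 mg/kg in PEG400/Solutol/TPGS (90:5:5 w/w/w). n = 3 per time point, sampled at 1, 4, 8 and 24 h. Jugular blood collected into EDTA and centrifuged at 4°C (1500–2000 × g). Brain blotted, weighed and homogenized in 4 volumes of PBS; cerebellum analysed. Samples stored at −20°C, then LC-MS/MS. Brain-to-plasma ratios per time point and brain/plasma AUC ratio.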

In data set [11] the test system is amyloid-β precursor protein C-terminal fragment. Briefly: APP C-terminal fragment accumulation in rat brain. The note with it: 30 mg/kg oral, 8 or 12 hours. Type of data set: in vivo, rats.
Data set [12] deals with CSF Aβ peptides. Briefly: CSF Aβ peptides in dogs after single oral doses. The note with it: dog. In kind it is in vivo, beagle dogs. The procedure, abridged: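 Male beagles, about 1 year old, 8–11 kg, with indwelling lumbar catheters; CSF sampled while conscious and lightly restrained. Fasted 16 h before dosing, fed 4 h after. Four dogs in a randomized crossover with 1-week washout: oral 2, 5 or 30 mg/kg or vehicle. CSF taken predose and up to 72 h, spun at 1330 × g for 10 min at 4°C. Aβ1-42/40/38/37 measured by Meso Scale 4-plex; the four were also summed.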

Data set [13] concerns CSF Aβ peptides. Briefly: CSF Aβ peptides in healthy human subjects after a single 900-mg oral dose. Type of data set: in vivo. In a few lines:
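Placebo-controlled, double-blind single-dose panel of 15 healthy young men and women of non-child-bearing potential. Single 900-mg oral dose or placebo, given fasted. CSF collected via indwelling lumbar catheter at −1, 0, 2, 4, 6, 8, 12, 15, 18 and 24 h. Aβ1-42/40/38 measured by Meso Scale 3-plex; Aβ1-37 by 26D6/Aβ1-37-selective polyclonal ELISA; Aβ1-x by 4G8/26D6-HRP ELISA.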

Data set [14] deals with Aβ1-42. Briefly: PK/PD across species: Aβ1-42 trough versus plasma exposure. The note with it: nonlinear fit of the entire data set: rat, dog, monkey, human. Type of data set: in vivo. In a few lines:
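CSF Aβ1-42 trough (lowest level after dosing) plotted against plasma AUC and Cmax. Values were per individual human subject and per dose in individual dogs and monkeys. Rats used group means, with troughs for both brain and CSF, drawn from the IV study plus two further time courses. A nonlinear fit of the pooled data gave the exposure at 50% inhibition.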

A short description of data set [15]: 14-day daily oral dose safety assessment in rats. Type of data set: in vivo. Conditions: for AUC at 14 days: rat, in vivo, po, 100 mg/kg. The procedure, abridged: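 Safety study in male and female rats given daily oral doses of 10, 30 or 100 mg/kg for 14 days; plasma AUC determined on day 14.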
For data set [16], the system named is CSF Aβ peptides. Briefly: CSF Aβ peptides in monkeys after single intravenous doses. Type of data set: in vivo, cynomolgus monkeys. Conditions: monkey.
Data set [17] in a line: Plasma exposure in monkeys after single intravenous doses. Type of data set: in vivo, cynomolgus monkeys. Conditions: monkey, intravenous 5 or 15 mg/kg. In a few lines: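 Crossover in four lumbar-catheterized male cynomolgus monkeys given IV 5 or 15 mg/kg or vehicle. Blood drawn at 1, 2, 3, 4, 5 and 30 min and at 1, 2, 4, 7, 10, 24 and 48 h. Samples kept on ice and centrifuged at 2880 × g for 10 min; plasma kept for compound levels.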

Data set [18] concerns Aβ1-42 levels in cerebrospinal fluid. Conditions: clinical trials, even at high doses; ref Galasko et al., 2007; cited from earlier work.
Setting [19] is: single intravenous dose 1, 5 or 10 mg/kg.
[20] abbreviates: 30 mg/kg oral, 24 hours after dose.
Where [21] appears, read: intravenous, 12–24 hours after the 30-mg/kg dose (so in the source).

In the case of `C[C@H](c1ccc(F)cc1CCCC(=O)O)N(c1cc(F)ccc1F)S(=O)(=O)c1ccc(Cl)cc1` [BMS-299897, (R)-4-(2-(1-((4-chloro-N-(2,5-difluorophenyl)phenyl)sulfonamido)ethyl)-5-fluorophenyl)butanoic acid, reference compound], in data set [1] (H4-APPsw cell cultures, overnight, 1 pM to 50 μM), the “Reduction of Aβx-42 versus Aβ1-x in the multiplex assays (relative potency)” value is reported as “approximately equal potency”. In addition, in [2] (1 μM), the “Effect on production of Aβ1-42, Aβ1-40, Aβ1-38 and Aβ1-37” value is listed as “inhibited production of all four Aβ peptides”.
Broadly, the pIC50 is the negative decadic logarithm of the IC50, by convention in mol/L. Broadly, the inhibition is the change of the read-out against control, counted positive when it falls. What is called AUC is the area under the concentration-time curve, a measure of exposure. As to `CNc1nc(Nc2ccc(-n3cnc(C)n3)c(OC)c2)nc2c1CC[C@H]2c1ccc(F)cc1` [BMS-932481, (S)-7-(4-fluorophenyl)-N2-(3-methoxy-4-(3-methyl-1H-1,2,4-triazol-1-yl)phenyl)-N4-methyl-6,7-dihydro-5H-cyclopenta[d]pyrimidine-2,4-diamine], the pIC50 in data set [1] (read-out: Aβx-42 IC50) is 8.26. The inhibition at 50 µM in data set [3] is no more than 30%. For the same compound, in data set [4], the pIC50 is 8.18. Also, in [2] (0.46 to 333 nM), the “Effect on the overall level of Aβ” value is “little if any effect”. Further, in data set [5], the “Aβ1-42 and Aβ1-40 detected by IP-MALDI mass spectroscopy” value is “no Aβ1-42 or Aβ1-40 was detected”. In [6], the pIC50 was roughly 6.00. Moreover, the negative logarithm of the IC50 (pIC50) in data set [7] was roughly 6.00. Further, in data set [8] (intravenous 1, 5 or 10 mg/kg), the “Sum of brain Aβ1-42, Aβ1-40, Aβ1-38 and Aβ1-37 concentrations, change” value is “no significant changes”. The “Brain Aβ1-x change” value in [8] (intravenous, any dose or time point) is reported as “no significant changes”. Besides, in [8] (setting [19]), the “Brain Aβ1-37 maximal increase” value is given as “ca. 6 fold”, the “Brain Aβ1-38 maximal increase” value was “ca. 2 fold”, the “Brain Aβ1-40 maximum reduction relative to vehicle-treated rats” value is given as “about 75%” and the “Brain Aβ1-42 maximum reduction relative to vehicle-treated rats” value was “about 75%”. The “Concentrations in blood plasma, dose proportionality” value in data set [9] is given as “dose-proportional”. The Brain penetration entry in data set [10] is given as “moderate brain penetration”. In addition, in data set [11], the “Effect on APP C-terminal fragment accumulation in brain” value is reported as “no effect”. The “CSF Aβ1-37 maximal increase” value in data set [12] (30 mg/kg oral) is 5 fold. In data set [12] (setting [20]), the “CSF Aβ1-40 maximum reduction” value was “ca. 65%” and the “CSF Aβ1-42 maximum reduction” value is listed as “ca. 65%”. Besides, the “Effect on the sum of the four CSF Aβ peptides” value in data set [12] (oral 2, 5 or 30 mg/kg) was “little, if any, effect”. In data set [13], the “CSF Aβ1-37 increase” value was “ca. 12 fold” and the “CSF Aβ1-40 change” value is recorded as “decrease”. In addition, the “CSF Aβ1-42, level relative to predose” value in [13] (after 24 hours) is listed as 50 % of predose levels. Further, the “CSF Aβ1-38 increase” value in data set [13] (gradual increase) is “about 2 fold”. For the same compound, the “CSF Aβ1-x transient increase” value in data set [13] (the same increase in the placebo group) is listed as “approximately 40%”. Further, the “Plasma AUC at 50% inhibition (Aβ1-42 trough)” value in [14] came to 11 μM⋅h. The AUC at 14 days in [15] (female) was determined as 508 µM·h. For the same compound, the AUC at 14 days in data set [15] (male) amounted to 892 µM·h. Further, in data set [15] (rat, 10, 30 or 100 mg/kg daily oral for 14 days, any dose level), the “Histologic changes suggestive of Notch inhibition” value was “no histologic changes suggestive of Notch inhibition”.
Regarding `Cc1ncn(-c2ccc3cc2OC/C=C\CNc2nc(nc4c2CC[C@H]4c2ccc(Cl)cc2F)N3)n1` [BMS-986133, (S,Z)-17-(4-chloro-2-fluorophenyl)-34-(3-methyl-1H-1,2,4-triazol-1-yl)-16,17-dihydro-15H-4-oxa-2,9-diaza-1(2,4)-cyclopenta[d]pyrimidina-3(1,3)-benzenacyclononaphan-6-ene], the “Effect on CSF Aβ1-x or the sum of the four Aβ peptides” value in data set [16] (intravenous 5 or 15 mg/kg) is listed as “little, if any, effect”. In [16] (setting [21]), the “CSF Aβ1-40 maximum reduction” value is recorded as “ca. 75%” and the “CSF Aβ1-42 maximum reduction” value was “ca. 75%”. Further, in [17], the “Concentrations in blood plasma, dose proportionality” value is listed as “dose-proportional”.
As to `CC(C(=O)O)c1ccc(-c2ccccc2)c(F)c1` (stereo not drawn) [flurbiprofen], in data set [18], the “Effect on Aβ1-42 levels in cerebrospinal fluid” value was “no effect”.
